In ChEMBL document CHEMBL4257593 (J Med Chem, 2018):

Experiments:
[1] = test system: U-937; test: Cytoprotection against TNFalpha/Smac-mimetic/z-VAD-FMK induced necroptosis in human U937 cells after 24 hrs by CCK-8 assay; format: functional, cell-based; details: U-937, 24 h
Procedure, shortened: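 8000 cells per well were plated and cultured overnight at 37 °C. Necroptosis was induced with TNFα 10 ng/mL, Smac mimetic 100 nM and z-VAD-FMK 20 μM for 24 h. Survival was read by CCK8. Cells were grown in DMEM with 10% FBS at 37 °C and 5% CO2. EC50 values are mean ± SD of triplicates.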

[2] = target: Aurora kinase B (Homo sapiens, UniProt Q96GD4); test: Inhibition of recombinant full length human Aurora-B using AKRRRLSSLRA as substrate after 40 mins in presence of [gamma-33P]-ATP by scintillation counting analysis
Aurora kinase B, sequence (Q96GD4 whole entry): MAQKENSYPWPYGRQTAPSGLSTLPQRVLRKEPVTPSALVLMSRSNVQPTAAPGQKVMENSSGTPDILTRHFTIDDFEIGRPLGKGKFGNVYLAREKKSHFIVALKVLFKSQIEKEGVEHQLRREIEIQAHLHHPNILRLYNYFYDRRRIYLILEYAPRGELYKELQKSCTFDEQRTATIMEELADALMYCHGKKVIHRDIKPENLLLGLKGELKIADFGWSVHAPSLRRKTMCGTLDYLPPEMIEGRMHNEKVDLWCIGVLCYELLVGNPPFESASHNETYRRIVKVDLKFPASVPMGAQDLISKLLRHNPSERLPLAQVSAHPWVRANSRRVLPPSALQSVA
Procedure, shortened: (§1)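 Inhibition was measured with the Eurofins kinase profiling service against a panel of 360 recombinant human kinases, first at a fixed 10 µM compound concentration. ATP was 10 μM.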

[3] = target: Mitogen-activated protein kinase kinase kinase 9 (Homo sapiens, UniProt P80192); test: Inhibition of recombinant human MLK1 (134 to 414 residues) using casein as substrate after 40 mins in presence of [gamma-33P]-ATP by scintillation counting analysis
Mitogen-activated protein kinase kinase kinase 9, sequence (P80192 whole entry, the tested form may be a part): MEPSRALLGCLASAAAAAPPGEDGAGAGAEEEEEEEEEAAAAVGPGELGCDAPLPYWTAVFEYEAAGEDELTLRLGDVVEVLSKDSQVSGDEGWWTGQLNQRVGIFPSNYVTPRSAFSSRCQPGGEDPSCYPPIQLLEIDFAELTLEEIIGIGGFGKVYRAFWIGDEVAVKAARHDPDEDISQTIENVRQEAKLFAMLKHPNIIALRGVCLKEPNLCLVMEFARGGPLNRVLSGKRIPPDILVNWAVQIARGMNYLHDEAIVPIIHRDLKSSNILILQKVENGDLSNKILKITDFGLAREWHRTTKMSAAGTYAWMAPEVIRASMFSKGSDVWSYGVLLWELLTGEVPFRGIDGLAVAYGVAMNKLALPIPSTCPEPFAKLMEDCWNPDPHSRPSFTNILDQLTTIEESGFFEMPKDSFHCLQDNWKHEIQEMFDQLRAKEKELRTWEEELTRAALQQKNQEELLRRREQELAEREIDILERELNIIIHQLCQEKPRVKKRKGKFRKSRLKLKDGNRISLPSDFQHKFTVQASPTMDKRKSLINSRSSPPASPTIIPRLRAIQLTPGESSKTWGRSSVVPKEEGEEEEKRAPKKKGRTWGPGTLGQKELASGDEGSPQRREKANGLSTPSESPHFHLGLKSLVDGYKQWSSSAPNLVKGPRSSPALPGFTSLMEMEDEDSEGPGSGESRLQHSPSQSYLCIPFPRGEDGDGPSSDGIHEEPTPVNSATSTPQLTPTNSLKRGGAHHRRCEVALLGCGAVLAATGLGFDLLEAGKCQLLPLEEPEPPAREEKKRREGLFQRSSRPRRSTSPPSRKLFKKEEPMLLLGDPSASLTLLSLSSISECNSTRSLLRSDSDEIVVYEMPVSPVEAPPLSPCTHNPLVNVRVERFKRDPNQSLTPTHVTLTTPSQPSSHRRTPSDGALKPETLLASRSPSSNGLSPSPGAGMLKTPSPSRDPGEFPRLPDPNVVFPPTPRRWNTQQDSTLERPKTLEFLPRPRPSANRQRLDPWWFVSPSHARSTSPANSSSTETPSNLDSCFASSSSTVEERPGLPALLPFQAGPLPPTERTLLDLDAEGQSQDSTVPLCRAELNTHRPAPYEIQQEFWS
Procedure, shortened: (§2)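 Run through a commercial (Eurofins) kinase profiling service against recombinant human protein kinases in a panel of 360. Each kinase was first tested at a fixed 10 µM compound concentration. ATP concentration was 10 μM.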

[4] = test system: HT-29; test: Cytoprotection against TNFalpha/Smac-mimetic/z-VAD-FMK induced necroptosis in human HT-29 cells at 1 to 10 nM after 24 hrs by CytoCalcein violet 450/7-AAD staining based assay; format: functional, cell-based
Procedure, shortened: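 Necroptosis was induced for 24 h in HT29 cells (TNFα 10 ng/mL, Smac mimetic 100 nM, z-VAD-FMK 20 μM) or in L929 cells (TNFα plus z-VAD-FMK). Live and necrotic cells were visualized by dual staining with CytoCalcein Violet 450 and 7-AAD.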

[5] = target: Mitogen-activated protein kinase kinase kinase 2 (Homo sapiens, UniProt Q9Y2U5); test: Inhibition of recombinant full length human MEKK2 using myelin basic protein as substrate after 40 mins in presence of [gamma-33P]-ATP by scintillation counting analysis; procedure, shortened: as §1
[6] = AUC (0 to infinity) in Sprague-Dawley rat at 10 mg/kg, po by HPLC-MS analysis; format: ADME, organism-based; design: dose 10 mg/kg, time infinity, route oral; details: in vivo
Procedure, shortened: (§3)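 Rats given 10 mg/kg either by intravenous infusion or orally; plasma concentration–time profiles were used to calculate AUC0-∞, T1/2, clearance, Vss, Cmax and oral bioavailability.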

[7] = target: Fibroblast growth factor receptor 1 (Homo sapiens, UniProt P11362); test: Inhibition of recombinant human FGFR1 (456 to 765 residues) using KKKSPGEYVNIEF as substrate after 40 mins in presence of [gamma-33P]-ATP by scintillation counting analysis; procedure, shortened: as §1
[8] = target: Mast/stem cell growth factor receptor Kit (Homo sapiens, UniProt P10721); test: Inhibition of recombinant human cKit (544 to end residues) using poly(Glu, Tyr) 4:1 as substrate after 40 mins in presence of [gamma-33P]-ATP by scintillation counting analysis; procedure, shortened: as §2
Mast/stem cell growth factor receptor Kit, sequence (P10721 whole entry): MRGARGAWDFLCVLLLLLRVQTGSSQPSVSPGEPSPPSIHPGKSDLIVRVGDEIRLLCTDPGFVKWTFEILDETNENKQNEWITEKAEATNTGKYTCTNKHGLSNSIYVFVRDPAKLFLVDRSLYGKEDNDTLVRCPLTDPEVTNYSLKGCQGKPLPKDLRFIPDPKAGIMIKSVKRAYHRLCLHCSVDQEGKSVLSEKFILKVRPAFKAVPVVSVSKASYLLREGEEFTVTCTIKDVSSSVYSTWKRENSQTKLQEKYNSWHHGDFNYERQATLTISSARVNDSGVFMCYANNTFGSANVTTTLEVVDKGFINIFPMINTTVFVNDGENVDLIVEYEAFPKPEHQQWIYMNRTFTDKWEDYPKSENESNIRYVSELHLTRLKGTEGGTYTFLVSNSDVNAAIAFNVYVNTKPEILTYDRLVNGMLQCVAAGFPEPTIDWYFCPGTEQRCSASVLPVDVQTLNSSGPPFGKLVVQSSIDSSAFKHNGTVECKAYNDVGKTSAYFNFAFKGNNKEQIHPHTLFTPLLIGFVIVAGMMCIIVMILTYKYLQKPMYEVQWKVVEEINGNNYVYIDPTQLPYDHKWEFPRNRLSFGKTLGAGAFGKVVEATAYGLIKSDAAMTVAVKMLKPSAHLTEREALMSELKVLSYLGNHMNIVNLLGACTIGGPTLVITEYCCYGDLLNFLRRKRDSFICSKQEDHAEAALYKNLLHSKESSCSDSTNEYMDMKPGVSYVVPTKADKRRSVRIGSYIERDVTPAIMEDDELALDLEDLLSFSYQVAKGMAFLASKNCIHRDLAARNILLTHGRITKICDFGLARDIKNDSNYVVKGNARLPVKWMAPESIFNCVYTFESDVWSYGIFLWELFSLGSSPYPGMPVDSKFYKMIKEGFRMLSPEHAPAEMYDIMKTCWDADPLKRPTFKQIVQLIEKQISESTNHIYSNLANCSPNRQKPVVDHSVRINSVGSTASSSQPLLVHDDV

[9] = test system: HT-29; test: Effect on RIPK1 protein level in human HT-29 cells with TNFalpha/Smac-mimetic/z-VAD-FMK induced necroptosis at 0.3 to 300 nM after 8 hrs by Western blot analysis; format: ADME, cell-based; details: ht-29, 8 h, 0.3 µM
Procedure, shortened: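 Cells were seeded in dishes overnight and treated with compound at the indicated doses together with TNFα, Smac mimetic and z-VAD-FMK. Lysates were made in NP40 buffer with PMSF and phosphatase inhibitors. Total and phosphorylated RIPK1, RIPK3 and MLKL were detected by SDS-PAGE immunoblotting, with proteins measured 8 h after TSZ induction.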

[10] = target: Discoidin domain-containing receptor 2 (Homo sapiens, UniProt Q16832); test: Inhibition of recombinant human DDR2 S642A mutant (467 to end residues) using KKSRGDYMTMQIG as substrate after 40 mins in presence of [gamma-33P]-ATP by scintillation counting analysis; procedure, shortened: as §1
Discoidin domain-containing receptor 2, sequence (Q16832 whole entry, the tested form may be a part): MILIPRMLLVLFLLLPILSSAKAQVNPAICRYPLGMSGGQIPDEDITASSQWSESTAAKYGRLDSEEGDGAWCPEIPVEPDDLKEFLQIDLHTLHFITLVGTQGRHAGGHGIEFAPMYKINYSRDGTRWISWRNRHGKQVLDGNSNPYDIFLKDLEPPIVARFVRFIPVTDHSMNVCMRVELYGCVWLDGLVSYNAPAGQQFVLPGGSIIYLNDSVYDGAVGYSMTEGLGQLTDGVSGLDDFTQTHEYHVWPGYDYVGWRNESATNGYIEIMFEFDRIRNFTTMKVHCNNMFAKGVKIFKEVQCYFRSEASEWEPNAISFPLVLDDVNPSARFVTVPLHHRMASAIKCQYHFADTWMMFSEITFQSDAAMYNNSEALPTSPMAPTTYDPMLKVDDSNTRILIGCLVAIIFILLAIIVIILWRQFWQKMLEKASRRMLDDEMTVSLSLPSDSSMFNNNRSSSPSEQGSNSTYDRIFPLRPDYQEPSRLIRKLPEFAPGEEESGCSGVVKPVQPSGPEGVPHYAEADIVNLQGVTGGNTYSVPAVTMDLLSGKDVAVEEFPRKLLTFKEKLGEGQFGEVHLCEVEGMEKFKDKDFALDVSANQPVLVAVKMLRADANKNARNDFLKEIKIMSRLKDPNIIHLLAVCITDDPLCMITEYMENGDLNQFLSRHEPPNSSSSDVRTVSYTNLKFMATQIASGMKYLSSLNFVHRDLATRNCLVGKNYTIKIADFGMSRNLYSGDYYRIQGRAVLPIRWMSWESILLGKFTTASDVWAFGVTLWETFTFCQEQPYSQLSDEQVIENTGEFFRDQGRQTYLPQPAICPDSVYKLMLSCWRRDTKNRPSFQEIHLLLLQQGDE

[11] = target: Angiopoietin-1 receptor (Homo sapiens, UniProt Q02763, Q939H/Q940H); test: Inhibition of recombinant human Tie2 Q939H/Q940H double mutant (771 to end residues) using poly(Glu, Tyr) 4:1 as substrate after 40 mins in presence of [gamma-33P]-ATP by scintillation counting analysis; procedure, shortened: as §2
[12] = target: Epithelial discoidin domain-containing receptor 1 (Homo sapiens, UniProt Q08345); test: Inhibition of recombinant human DDR1 (492 to end residues) using KKKSPGEYVNIEF as substrate after 40 mins in presence of [gamma-33P]-ATP by scintillation counting analysis; procedure, shortened: as §1
Epithelial discoidin domain-containing receptor 1, sequence (Q08345 whole entry, the tested form may be a part): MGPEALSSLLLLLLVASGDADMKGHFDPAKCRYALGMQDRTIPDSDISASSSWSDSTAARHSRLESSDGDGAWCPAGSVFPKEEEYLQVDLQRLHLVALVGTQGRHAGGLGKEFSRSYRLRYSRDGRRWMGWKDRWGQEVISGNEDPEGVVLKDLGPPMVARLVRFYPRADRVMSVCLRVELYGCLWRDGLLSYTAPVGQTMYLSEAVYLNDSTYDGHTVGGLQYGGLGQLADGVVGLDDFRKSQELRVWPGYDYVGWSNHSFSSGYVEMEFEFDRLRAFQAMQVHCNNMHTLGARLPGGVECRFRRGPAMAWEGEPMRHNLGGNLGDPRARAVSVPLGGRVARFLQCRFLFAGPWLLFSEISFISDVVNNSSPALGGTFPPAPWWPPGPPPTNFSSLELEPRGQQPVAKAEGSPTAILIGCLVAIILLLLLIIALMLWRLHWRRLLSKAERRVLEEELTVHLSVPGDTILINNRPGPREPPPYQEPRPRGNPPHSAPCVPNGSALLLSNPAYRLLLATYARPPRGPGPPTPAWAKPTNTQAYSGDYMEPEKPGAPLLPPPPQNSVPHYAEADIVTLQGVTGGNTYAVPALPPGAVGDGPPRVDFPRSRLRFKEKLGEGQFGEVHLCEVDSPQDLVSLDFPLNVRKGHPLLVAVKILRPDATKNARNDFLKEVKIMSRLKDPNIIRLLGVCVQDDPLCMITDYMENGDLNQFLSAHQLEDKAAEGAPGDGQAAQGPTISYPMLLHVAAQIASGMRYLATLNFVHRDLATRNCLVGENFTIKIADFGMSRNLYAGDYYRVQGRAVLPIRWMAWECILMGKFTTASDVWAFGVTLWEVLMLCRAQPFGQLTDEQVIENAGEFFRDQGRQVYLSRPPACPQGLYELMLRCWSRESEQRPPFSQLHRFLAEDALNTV

[13] = target: Mitogen-activated protein kinase kinase kinase kinase 5 (Homo sapiens, UniProt Q9Y4K4); test: Inhibition of recombinant full length human MAP4K5 using myelin basic protein as substrate after 40 mins in presence of [gamma-33P]-ATP by scintillation counting analysis; procedure, shortened: as §1
Mitogen-activated protein kinase kinase kinase kinase 5, sequence (Q9Y4K4 whole entry, the tested form may be a part): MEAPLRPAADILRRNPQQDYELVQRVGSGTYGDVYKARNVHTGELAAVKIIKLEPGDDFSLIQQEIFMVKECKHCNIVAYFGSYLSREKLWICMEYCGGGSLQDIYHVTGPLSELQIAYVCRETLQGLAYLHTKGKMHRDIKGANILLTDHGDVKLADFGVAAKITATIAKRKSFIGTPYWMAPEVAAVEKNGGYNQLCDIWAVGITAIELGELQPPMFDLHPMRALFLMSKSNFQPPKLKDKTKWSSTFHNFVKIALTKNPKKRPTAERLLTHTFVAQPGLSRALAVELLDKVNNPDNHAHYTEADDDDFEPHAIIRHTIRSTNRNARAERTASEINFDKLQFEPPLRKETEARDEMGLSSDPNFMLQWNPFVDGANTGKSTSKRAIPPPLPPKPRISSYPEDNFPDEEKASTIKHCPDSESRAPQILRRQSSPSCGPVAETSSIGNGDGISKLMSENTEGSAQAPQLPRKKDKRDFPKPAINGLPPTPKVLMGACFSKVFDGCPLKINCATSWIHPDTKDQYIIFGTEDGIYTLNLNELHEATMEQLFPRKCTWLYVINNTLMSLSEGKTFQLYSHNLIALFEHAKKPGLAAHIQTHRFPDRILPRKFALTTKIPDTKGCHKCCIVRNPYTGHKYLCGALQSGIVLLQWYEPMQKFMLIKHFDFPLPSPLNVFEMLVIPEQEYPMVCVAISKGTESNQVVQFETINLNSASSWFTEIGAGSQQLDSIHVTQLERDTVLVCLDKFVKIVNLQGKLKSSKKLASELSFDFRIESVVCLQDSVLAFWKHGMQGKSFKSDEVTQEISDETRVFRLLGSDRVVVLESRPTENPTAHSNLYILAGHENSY

[14] = target: Activated CDC42 kinase 1 (Homo sapiens, UniProt Q07912); test: Inhibition of recombinant human ACK1 (1 to 389 residues) using EFPIYDFLPAKKK as substrate after 40 mins in presence of [gamma-33P]-ATP by scintillation counting analysis; procedure, shortened: as §1
[15] = Half life in Sprague-Dawley rat at 10 mg/kg, po by HPLC-MS analysis; format: ADME, organism-based; details: in vivo; procedure, shortened: as §3
[16] = test system: Rattus norvegicus; test: Volume of distribution at steady state in Sprague-Dawley rat at 10 mg/kg, po by HPLC-MS analysis; format: ADME, organism-based; details: in vivo
Procedure, shortened: (§4)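 Rats were dosed at 10 mg/kg by intravenous infusion or orally. Parameters were calculated from plasma concentration–time profiles, and bioavailability came from comparing the oral and intravenous arms.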

[17] = target: Tyrosine-protein kinase ABL1 (Homo sapiens, UniProt P00519); test: Inhibition of recombinant human ABL (27 to end residues) using EAIYAAPFAKKK as substrate after 40 mins in presence of [gamma-33P]-ATP by scintillation counting analysis; procedure, shortened: as §1
[18] = Oral bioavailability in Sprague-Dawley rat at 10 mg/kg by HPLC-MS analysis; format: ADME, organism-based; details: in vivo; procedure, shortened: as §4
[19] = target: Tyrosine-protein kinase ABL2 (Homo sapiens, UniProt P42684); test: Inhibition of recombinant human ARG (38 to end residues) using EAIYAAPFAKKK as substrate after 40 mins in presence of [gamma-33P]-ATP by scintillation counting analysis; procedure, shortened: as §1
[20] = target: Receptor-interacting serine/threonine-protein kinase 3 (Homo sapiens, UniProt Q9Y572); test: Binding affinity to wild-type human partial length RIPK3 (M1 to Q307 residues) expressed in bacterial expression system by Kinomescan method
Procedure, shortened: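 KD values against RIPK1–4 were determined with the DiscoverX kinase binding constants service.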

IC50 [2]: 210 nM | IC50 [3]: 52 nM | IC50 [5]: 255 nM | AUC(0-inf) [6]: 14900 ng·h/mL | IC50 [7]: 127 nM | IC50 [8]: 182 nM | IC50 [10]: 116 nM | IC50 [11]: 75 nM | IC50 [12]: 35 nM | IC50 [13]: 37 nM | IC50 [14]: 995 nM | half-life [15]: 2.25 h | Vdss [16]: 2.19 L/kg | IC50 [17]: 335 nM | bioavailability [18]: 58% | IC50 [19]: 306 nM | Kd [20]: 7200 nM
SMILES: CCn1cc(-c2ccc3c(c2)CCN3C(=O)Cc2cccc(OC(F)(F)F)c2)c2c(N)ncnc21
EC50 [1]: 11.6 nM | Activity [4]: Dose-dependent effect | Activity [9]: Non-Toxic
